# Source: ChEMBL document CHEMBL3352256 (J Med Chem, 2014)
# Columns and labels:
# [1] = Inhibition of HTLV-1 protease; set-up: species or system Human T-cell leukemia virus type I
# [2] = tested on: Human T-cell leukemia virus type I; assay: Inhibition of HTLV-1 protease at 40 uM using (RE(Edans)TKVLVVQPK(Dabsyl)R) substrate by fluorescence-based assay
# In short: (§1)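 HTLV-1 PR (aspartic protease, homodimer) activity was measured in a fluorescence-based assay. Inhibitors were tested at 80, 40 and 8 μM, and the read-out was percent inhibition. A percentage efficiency index (PEI) was then calculated from the percent inhibition value and the molecular weight.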
# [3] = tested on: Human T-cell leukemia virus type I; assay: Inhibition of HTLV-1 protease at 8 uM using (RE(Edans)TKVLVVQPK(Dabsyl)R) substrate by fluorescence-based assay; in short: as §1
# [4] = tested on: Human T-cell leukemia virus type I; assay: Inhibition of HTLV-1 protease at 80 uM using (RE(Edans)TKVLVVQPK(Dabsyl)R) substrate by fluorescence-based assay; in short: as §1
SMILES,Ki [1],inhibition [2],inhibition [3],inhibition [4]
Cc1c(O)cccc1C(=O)N[C@@H](CSc1ccccc1)[C@H](O)CN1C[C@H]2CCCC[C@H]2C[C@H]1C(=O)NC(C)(C)C,> 20 µM,,,
CC(C)(C)NC(=O)[C@@H]1CNCCN1C[C@@H](O)C[C@@H](Cc1ccccc1)C(=O)N[C@H]1c2ccccc2C[C@H]1O,,45.1%,16.8%,60.8%
CC(C)CN(C[C@@H](O)[C@H](Cc1ccccc1)NC(=O)O[C@H]1CCOC1)S(=O)(=O)c1ccc(N)cc1,> 20 µM,,,
CC(C)(C)NC(=O)[C@@H]1C[C@@H]2CCCC[C@@H]2CN1C[C@@H](O)[C@H](Cc1ccccc1)NC(=O)[C@H](CC(N)=O)NC(=O)c1ccc2ccccc2n1,> 20 µM,,,
CC(C)(C)NC(=O)[C@@H]1CN(Cc2cccnc2)CCN1C[C@@H](O)C[C@@H](Cc1ccccc1)C(=O)N[C@H]1c2ccccc2C[C@H]1O,3.5 µM,91.2%,71.8%,95.4%
